Results as given in article PMC3371134 (Journal of Neurochemistry, 2012).
Entries after “also recorded” stand apart in the source; their conditions may differ. Where two headings read alike, the source gives them in different places.

Columns and labels:
centrin 2 (Cetn2) = experiment: Yeast two-hybrid; type: binding, mouse; conditions: LexA and VP16 fusions, lacZ reporter, X-gal
In short: (§1)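 Mouse coding sequences (from brain cDNA) were cloned as galactose-inducible LexA and VP16 fusions and co-transformed into S260 yeast, selected on glucose Trp−/Ura− plates. Colonies on filters were switched to galactose for induction, then assayed for lacZ with X-gal. Autoactivation was checked against LexA/VP16 control vectors. Blue within 1 h was scored positive; blue at 2–4 h was scored weak.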

calcineurin B (CnB) = experiment: Yeast two-hybrid; type: binding, mouse; conditions: LexA and VP16 fusions, lacZ reporter, X-gal
In short: as §1

calneuron 1 (Caln1) = experiment: Yeast two-hybrid; type: binding, mouse; conditions: LexA and VP16 fusions, lacZ reporter, X-gal
In short: as §1

calmodulin-Sepharose = experiment: CaM-Sepharose pulldown of Myc-tagged proteins expressed in COS-7 cells; type: binding; conditions: for CaM-Sepharose pulldown, calcium-replete: 5mM CaCl2; for CaM-Sepharose pulldown, calcium-replete / CaM-Sepharose pulldown, calcium-poor: TX-buffer pH 6.9, overnight at 4°C, anti-Myc western blot; for calcium dependence of CaM binding / overall CaM binding: 5mM CaCl2 or 5mM EGTA, summary in Discussion; for CaM-Sepharose pulldown, calcium-poor: 5mM EGTA
In short: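 Myc-tagged mouse constructs (from brain cDNA) were expressed in COS-7 cells, grown in DMEM/10% FBS at 37°C and transfected at 80% confluency with 3 μg plasmid. After 48 h, cells were lysed 30 min at 4°C in TX-buffer (50 mM Tris-HCl pH 6.9, 0.5% Triton X-100, protease inhibitors). Cleared lysate was incubated overnight at 4°C with CaM-Sepharose, then washed 3× and detected by SDS-PAGE/anti-Myc (9E10) western blot with ECL.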

[1] = cited from earlier work
[2] = system: calmodulin-like 4 (Calml4); experiment: Yeast two-hybrid; type: binding, mouse; conditions: LexA and VP16 fusions, lacZ reporter, X-gal
In short: as §1

CaM = conditions: ref Putkey et al., 2008; cited from earlier work

Substance	interaction with Cetn2 in Y2H (centrin 2 (Cetn2))	interaction with CnB in Y2H (calcineurin B (CnB))	interaction with Caln1 in Y2H (calneuron 1 (Caln1))	CaM-Sepharose pulldown, calcium-replete (calmodulin-Sepharose)	calcium dependence of CaM binding / overall CaM binding (calmodulin-Sepharose)	CaM-Sepharose pulldown, calcium-poor (calmodulin-Sepharose)	structure in solution ([1]; ref Cui et al., 2003, Ran et al.)	interaction with Calml4 in Y2H [2]	role of acidic region (EEFDIDMDAPETE) in CaM binding (CaM)	structure in solution ([1]; NMR and circular dichroism, ref Dickerson, 2004, Dickerson et al., 2006, Kleerekoper and Putkey, 2009)
neurogranin: calpacitin IQ motif protein, 78 amino acids	no binding was detected	no binding was detected	no binding was detected	associate weakly in high calcium	strong CaM binder	bind to CaM-Sepharose in calcium-poor (Eg) conditions; also recorded: bind CaM in low calcium conditions	disordered in solution	no binding was detected	–	–
PEP-19: calmodulin binding IQ motif protein, 62 amino acids	no binding was detected	no binding was detected	no binding was detected	associate weakly in high calcium; also recorded: interacted weakly or not at all with CaM-Sepharose under calcium-replete conditions	binds preferentially to calcium-free CaM	bind to CaM-Sepharose in calcium-poor (Eg) conditions; also recorded: bind CaM in low calcium conditions	–	no binding was detected	dispensable for CaM binding	disordered in solution although it has a propensity to helix formation
